RGS4 act – potentiators or activators of RGS4. HEK293 M3R/inducible RGS4, carbachol calcium flux Fluo4; hits give low values. B-score at 10 µM. hit rate 0.92% among 310,000;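 active means B-score of the integrated calcium signal more than 4 SD below the library mean, with starting fluorescence not abnormally high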;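 further: negative B-score means reduced calcium response which marks RGS4 activation or potentiation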
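test system = M3R-expressing HEK293 line, RGS4 induced by doxycycline | probe or stimulus = carbachol at ECmax as muscarinic agonist stimulus | timing = dye loading 30 min 37 °C, buffer rest 30 min RT | signal = calcium dye Fluo4 fluorescence | evaluation = B score from integrated fluorescence ratio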
MrgX1 antagonist – antagonists of human MrgX1 receptor | Q96LB2 | MRGX1-HEK293 calcium flux, Fluo-4, BAM8-22 antagonism; hits give low values | B-score at 10 µM | hit rate 1.3% among 310,000 | AID 588676;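 active means calcium-response B-score plate-corrected more than 3 library SD below zero, starting fluorescence within 5 deviations, no agonist response on first addition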;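 further: peak minus trough fluorescence over baseline after final BAM8-22 challenge near maximal dose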
Target sequence (Q96LB2 whole entry, looked up): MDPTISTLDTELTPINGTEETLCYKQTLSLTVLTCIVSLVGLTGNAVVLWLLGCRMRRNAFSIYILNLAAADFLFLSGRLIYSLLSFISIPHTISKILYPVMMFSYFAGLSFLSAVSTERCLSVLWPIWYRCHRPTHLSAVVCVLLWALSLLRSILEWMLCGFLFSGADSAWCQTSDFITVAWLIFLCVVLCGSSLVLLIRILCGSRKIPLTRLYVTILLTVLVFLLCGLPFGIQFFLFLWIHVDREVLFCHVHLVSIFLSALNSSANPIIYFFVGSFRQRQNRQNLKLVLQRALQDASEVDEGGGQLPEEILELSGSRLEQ
MrgX1 allo act – allosterically activates human MrgX1 receptor signaling; Q96LB2; MrgX1-HEK293, Fluo-4 calcium flux, FDSS; hits give high values; B-score at 10 µM; hit rate 0.63% among 310,000; AID 588675;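 active means plate-corrected calcium response at least 3 library SD above typical, normal starting fluorescence, not activating the receptor alone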;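 further: compound read alongside a low EC10 to EC30 dose of BAM8-22 agonist; peak minus trough fluorescence over baseline measured at the second addition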
Hep lipid drop – modulators of hepatic lipid droplet formation. inhibition, % at 6.5 µM. AML12 mouse hepatocytes, oleate lipid droplets, BODIPY imaging. hit rate 0.4% among 240,000;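 active means lipid droplet intensity inhibited by at least 50%, with more than 500 cells counted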
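material = mouse AML12 hepatocyte cell line, fixed after treatment | also added = 100 µM oleic acid challenge | doses = compound at 6.5 µM only | schedule = overnight exposure | technique = Image-based BODIPY and DAPI two-channel analysis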
MrgX1 agonist – agonists of human MrgX1 receptor; Q96LB2; MrgX1-HEK293 cells, Fluo-4 calcium fluorescence, agonist mode; hits give high values; B-score at 10 µM; hit rate 0.44% among 310,000;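 active means calcium response B-score plate-corrected fluorescence ratio at least 3 library SD, with starting fluorescence B-score inside 5 SD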
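Material: HEK293 cells stably expressing human MrgX1 receptor | Quantity: 15,000 cells per well | Times: Cells plated overnight, dye loaded 0.5 h 37 °C, 0.5 h room temperature | Measured by: Kinetic Fluo-4 NW fluorescence of intracellular calcium | Control set: Positive and negative controls per plate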
RGS4 inh – inhibitors of human RGS4. P49798. HEK293 M3R/RGS4 inducible, Fluo-4 calcium flux; hits give high values; triggered by carbachol at its EC20. hit rate 0.45% among 310,000. B-score at 10 µM;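 active means B-score, a plate-corrected calcium signal, over three deviations above library mean, with baseline fluorescence within five deviations of library mean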;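 further: RGS4 expression induced by doxycycline in cells with stable M3 receptor; B-score is computed from the integrated fluorescence ratio over baseline after carbachol; higher B-score means a larger calcium signal and so more RGS4 inhibition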
Target sequence (P49798 whole entry, looked up): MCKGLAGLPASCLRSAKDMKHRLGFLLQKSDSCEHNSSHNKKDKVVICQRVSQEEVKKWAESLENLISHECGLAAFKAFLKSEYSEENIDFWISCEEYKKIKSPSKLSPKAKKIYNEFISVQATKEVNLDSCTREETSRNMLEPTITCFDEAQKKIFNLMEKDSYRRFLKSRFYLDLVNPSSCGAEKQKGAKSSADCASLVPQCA
MrgX1 antag conf – reconfirmed antagonist of human MrgX1 receptor signaling; shares compounds with MrgX1 antagonist; AID 602420; hit rate 19% among 2,300; remaining BAM8-22 calcium response % of control (hits give low values), % at 10 µM; MrgX1-HEK293, BAM8-22 calcium flux, Fluo-4; hits give low values;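 active means remaining agonist calcium response no higher than 100% minus 3 SD of agonist-only control wells, with starting fluorescence near control levels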;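 further: agonist BAM8-22 given at a near maximal EC90 to ECmax level; peak minus minimum fluorescence divided by baseline after agonist addition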
HEK293 Ca flux – counter-screen for MrgX1 antagonists: effect in parental HEK293 cells | shares compounds with MrgX1 antagonist | Fluo-4 calcium fluorescence, FDSS | fluorescence ratio F(max-min)/F0 at 10 µM | hit rate 2% among 4,000;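 active means duplicate-averaged calcium fluorescence ratio at least three times the standard deviation of buffer wells, a nonspecific response in parental cells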
HEK293 Ca counter – activity in parental HEK293 cells without MrgX1 | shares compounds with MrgX1 antagonist | parental HEK293 calcium flux, Fluo-4 fluorescence ratio; hits give high values | fluorescence ratio F(max-min)/F0 at 10 µM | hit rate 0.4% among 4,000;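 active means calcium fluorescence ratio, averaged over duplicates, at least 3 SD of the buffer-well ratio, meaning a nonspecific response in receptor-free cells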;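 further: untransfected parental HEK293 lacking MrgX1 used as counterscreen for MrgX1 allosteric activators; fluorescence change taken during the second addition on a kinetic imager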
HEK293 Ca cntr2 – counter-screen for MrgX1 activators: effect in parental HEK293 cells | shares compounds with MrgX1 antagonist | Fluo-4 calcium fluorescence (FDSS); hits give high values | fluorescence ratio F(max-min)/F0 at 10 µM | hit rate 8.7% among 4,000;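 active means calcium fluorescence ratio at least three times the spread of buffer wells, meaning a non-specific response in parental cells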
An asterisk follows results filed as active; i = inactive; . = not tested or not shown. Compounds with a hit are over-represented: about 3.8% of the library has one in this group of screens.

SMILES	RGS4 act	MrgX1 antagonist	MrgX1 allo act	Hep lipid drop	MrgX1 agonist	RGS4 inh	MrgX1 antag conf	HEK293 Ca flux	HEK293 Ca counter	HEK293 Ca cntr2
Cc1cc(C)c(S(C)(=O)=O)c(Oc2ccc(C(C)(C)C)cc2)n1	i	i	i	.	i	i	.	.	.	.
O=C1CSC(c2cccc(F)c2)N1c1ccccc1 (stereo not drawn)	i	i	i	-1	i	i	.	.	.	.
Nc1nonc1-c1noc(CCCN2C(=O)c3ccccc3C2=O)n1	i	-6.6*	i	.	i	i	i	i	i	i
CCc1nnc(NC(=O)CCC(=O)NC2CCCCCCC2)s1	i	i	i	32	i	i	.	.	.	.
O=C(CCC1CCN(Cc2ccccc2Cl)CC1)NC1CC1	i	i	i	2	i	i	.	.	.	.
Cc1nn(-c2nnc(NC3CCCCC3)nn2)c(C)c1Br	i	-4.5*	i	-4	i	i	i	i	i	i
CCN=C1SC(C(=O)Nc2cc(Cl)cc(Cl)c2)CC(=O)N1CC (stereo not drawn)	i	-5.3*	i	0	i	i	i	i	i	i
CN(C)C(=O)CN1C(=O)NC2(CCc3ccccc32)C1=O (stereo not drawn)	i	i	i	-3	i	i	.	.	.	.
CC(C)c1ccc(NC2CCCN(C(=O)c3cnsn3)C2)cc1 (stereo not drawn)	i	-6.8*	i	7	i	i	i	i	i	i
CCC(Sc1nc2ncccc2[nH]1)C(=O)N1CCOCC1 (stereo not drawn)	i	i	i	2	i	i	.	.	.	.
C=CCOc1ccc2c(OC)c3ccoc3nc2c1OC	i	i	i	-10	i	i	.	.	.	.
O=C1c2ccccc2C(=O)N1CCc1ccccc1	i	i	i	.	i	i	.	.	.	.
CC(C)c1nnc(NC(=O)CCC2CCCCC2)s1	i	i	i	1	i	i	.	.	.	.
Cc1c(NC(=O)COC(=O)c2cc(-c3cccc4ccccc34)nc3ccccc23)c(=O)n(-c2ccccc2)n1C	i	i	i	0	i	i	.	.	.	.
Cc1ccc(C)c(-n2c(-c3csc(C)c3C)n[nH]c2=S)c1	i	i	i	5	i	i	.	.	.	.
Cc1cccc(NC(=S)NN(Cc2ccccc2)c2ccccc2)c1C	i	i	i	12	i	i	.	.	.	.
CCCNC(=O)c1ccc2nc(-c3ccccc3)c(-c3ccccc3)nc2c1	i	-5.3*	i	-1	i	i	i	i	i	i
Fc1ccc(NC(=S)Nc2cccnc2)cc1Cl	i	-5.6*	i	-6	i	i	i	i	i	i
COc1cccc(C2C(C(=O)c3cc4cccc(OC)c4o3)=C(O)C(=O)N2c2cc(C)on2)c1OC (stereo not drawn)	i	i	i	-9	i	i	.	.	.	.
COCCN(C(=O)COC(=O)/C=C/c1cccs1)c1c(N)n(Cc2ccccc2)c(=O)[nH]c1=O	i	-12*	i	.	i	i	69%*	i	i	i
CC(=O)C(c1ccccc1)C(c1ccccc1)C(C)[N+](=O)[O-] (stereo not drawn)	i	i	i	0	i	i	.	.	.	.
O=C(/C=C\c1ccccc1)Nc1nccs1	i	i	i	-14	i	i	.	.	.	.
COc1ccc2oc(C(=O)OCC(=O)Nc3ccc(N4CCOCC4)cc3)c(C)c2c1	i	-8.5*	i	.	i	i	i	i	i	i
COc1ccc(Cc2cnc(N)s2)cc1	i	-12*	i	6	i	i	79%*	i	i	i
COC(=O)C(Cc1ccccc1)NC(=O)c1cc(=O)[nH]c2ccccc12 (stereo not drawn)	i	-4.7*	i	1	i	i	i	i	i	i
SMILES	RGS4 act	MrgX1 antagonist	MrgX1 allo act	Hep lipid drop	MrgX1 agonist	RGS4 inh	MrgX1 antag conf	HEK293 Ca flux	HEK293 Ca counter	HEK293 Ca cntr2
O=C(CN1C(=O)NC2(CCCCC2)C1=O)N1CCN(S(=O)(=O)c2ccccc2)CC1	i	-5.5*	i	-10	i	i	i	i	i	i
Cc1ccc(S(=O)(=O)Nc2cc(C)c(O)c(Sc3n[nH]c(C)n3)c2)cc1	i	i	i	11	i	i	.	.	.	.
O=C(OCC(=O)N1CCCc2ccccc21)c1cc(S(=O)(=O)N2CCOCC2)ccc1Cl	i	-4.5*	i	.	i	i	i	i	i	i
OCCC1CN(Cc2nc(-c3ccccc3)cs2)CCN1Cc1ccc(F)cc1 (stereo not drawn)	i	i	i	-35	i	i	.	.	.	.
CCC(C(=O)N1CCN(c2ncccn2)CC1)c1ccccc1 (stereo not drawn)	i	-4.6*	i	16	i	i	i	i	i	i
CNc1c(C(=O)O)ccc2c1C(=O)c1ccccc1C2=O	i	-8.6*	i	12	i	i	i	i	i	i
COc1cccc(-c2nc(NC3CCCC3)c3ccccc3n2)c1O	i	-5.1*	i	.	i	i	74%*	i	i	i
Cc1nc2c(ccc3nc(NC(=O)c4ccc5c(c4)OCCO5)sc32)s1	i	-10*	i	.	i	i	79%*	i	i	i
Cc1cc(NC(=O)CSc2ccc3nnc(-c4cccs4)n3n2)no1	i	i	i	.	i	i	.	.	.	.
O=C(Cc1cccs1)NCc1ccc2c(c1)OCO2	i	-8*	i	2	i	i	i	i	i	i
CCOC(=O)N1CCC(N2CCN(Cc3ccccc3)C(CCO)C2)CC1 (stereo not drawn)	i	i	i	2	i	i	.	.	.	.
Cc1ccc(C(=O)Nc2ccc3c(c2)C(=O)N(C)C3=O)c(C)c1	i	-6.8*	i	14	i	i	i	i	i	i

Assay outcomes deposited in PubChem BioAssay by several laboratories.
